Screens from PubChem.
Rows were chosen to be rich in hits. Some 5.8% of all compounds tested hit in one or more screens of this group.
KDM4C inh: inhibitors of human demethylase GASC-1 KDM4C; GST-KDM4C 2-372, H3K9me3 peptide, LANCE TR-FRET; inhibition, % at 12.5 µM; 96,000 compounds, 0.15% hits; AID 720574;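 active = mean replicate inhibition above about 25%, with at least 55% of replicates also reaching it, limit read from the data, passing the limit was not always enough; inconclusive = only one of those two conditions met; inactive = neither condition met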
Target sequence (Q9H3R0 2-372 limits assumed): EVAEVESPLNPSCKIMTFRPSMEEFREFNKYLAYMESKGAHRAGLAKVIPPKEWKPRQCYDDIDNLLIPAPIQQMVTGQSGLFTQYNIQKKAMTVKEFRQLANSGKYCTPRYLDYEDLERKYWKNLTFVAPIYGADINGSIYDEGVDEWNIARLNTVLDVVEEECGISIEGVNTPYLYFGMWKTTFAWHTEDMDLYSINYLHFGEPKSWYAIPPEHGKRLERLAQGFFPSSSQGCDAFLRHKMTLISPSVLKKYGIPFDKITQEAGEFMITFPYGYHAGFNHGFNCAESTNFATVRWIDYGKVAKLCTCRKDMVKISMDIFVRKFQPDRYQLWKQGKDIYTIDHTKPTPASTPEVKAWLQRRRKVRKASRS
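Material: N-terminal GST-fused human GASC-1 (KDM4C) fragment, residues 2-372. Input: 10 nM enzyme. Incubation: enzyme reaction 30 min, then detection 60 min, both room temperature. Doses: one test concentration per compound. Read-out basis: inhibition from TR-FRET ratio decrease. Detection: LANCE TR-FRET, excitation 340 nm, emissions 618 and 671 nm.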
T cruzi growth-1: T. cruzi proliferation inhibition. T. cruzi beta-gal in NIH3T3, GalScreen luminescence, 90 h. inhibition, % at 8.34 µM. 77,000 compounds, 5.9% hits. AID 624255;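 active = mean inhibition above about 93%, with at least 55% of replicates each passing it, limit read from the data, passing the limit was not always enough; inconclusive = only one of those two conditions holds; inactive = neither condition holds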
Pf Dd2 inh: inhibitors of Plasmodium falciparum Dd2 growth | P. falciparum Dd2 growth, SYBR Green, 72 h; active compounds read low | activity change, % at 10 µM | 94,000 compounds, 2.3% hits; in the data active = activity change below about -80%; inconclusive = no clear call, values can overlap the other calls
IDH1 R132H inh: blocks human IDH1 R132H reductase activity; 70,000 compounds, 0.18% hits; diaphorase/resazurin fluorescence, 60 min; AID 624101; inhibition, % at 10 µM; in the data active = inhibition above about 34%; inconclusive = no clear call, values can overlap the other calls; inactive = below about 11%;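 note: 0% = DMSO and 100% = no enzyme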
Target sequence (O75874 whole entry R132H): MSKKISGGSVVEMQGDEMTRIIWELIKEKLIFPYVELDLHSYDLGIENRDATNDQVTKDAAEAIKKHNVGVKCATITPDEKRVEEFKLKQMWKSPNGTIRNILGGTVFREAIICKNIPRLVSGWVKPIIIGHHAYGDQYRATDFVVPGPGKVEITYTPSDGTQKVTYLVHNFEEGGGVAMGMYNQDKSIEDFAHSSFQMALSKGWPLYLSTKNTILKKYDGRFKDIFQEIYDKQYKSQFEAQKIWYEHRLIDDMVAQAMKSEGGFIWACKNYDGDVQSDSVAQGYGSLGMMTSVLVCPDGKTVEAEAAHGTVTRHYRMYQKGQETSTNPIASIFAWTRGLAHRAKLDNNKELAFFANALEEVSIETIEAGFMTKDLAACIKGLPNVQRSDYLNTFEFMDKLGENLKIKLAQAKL
T cruzi growth-2: Trypanosoma cruzi proliferation inhibition; shares compounds with T cruzi growth-1; T. cruzi beta-gal in NIH3T3, GalScreen luminescence, 90 h; inhibition, % at 8.35 µM; 5,600 compounds, 72% hits;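 active = mean replicate inhibition above about 95% and at least 55% of replicates individually reaching it, limit read from the data; inconclusive = only one of the two criteria is met; inactive = neither criterion is met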
T cruzi growth-3: blocks T. cruzi growth in NIH3T3 host cells | shares compounds with T cruzi growth-1 | T. cruzi beta-gal in NIH3T3, GalScreen luminescence, 90 h | inhibition, % at 2.09 µM | 5,600 compounds, 21% hits;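 active = mean inhibition above about 95%, with at least 55% of replicates also reaching it, limit read from the data; inconclusive = meets just one of the two conditions; inactive = meets neither condition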;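 note: plate controls were neutral control median for no effect and positive control median for full effect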
NIH3T3 tox: cytotoxicity in mouse NIH/3T3 fibroblasts. NIH/3T3 viability, CellTiter-Glo ATP luminescence, 90 h. shares compounds with T cruzi growth-1. 5,600 compounds, 14% hits. cytotoxicity (signal decrease), % at 8.35 µM;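 active = mean signal decrease across replicates above about 35% based on untreated-well scatter, with enough replicates individually passing, limit read from the data; inconclusive = no rule stated though some were filed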;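 note: 0% = median of neutral control wells and 100% = median of positive control wells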
NIH3T3 tox 2: cytotoxicity in mouse NIH/3T3 fibroblasts | shares compounds with T cruzi growth-1 | NIH/3T3 viability, CellTiter-Glo ATP luminescence, 90 h | inhibition, % at 24.9 µM | 5,600 compounds, 56% hits;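 active = mean loss of cell viability signal at or above a set limit, and enough replicates individually reaching it; inconclusive = meets only the mean limit or only the replicate share; inactive = meets neither condition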;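 note: 0% = median of neutral control wells and 100% = median of positive control wells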
* hit, by the source's call; ? = inconclusive; · = no result shown.

SMILES	KDM4C inh	T cruzi growth-1	Pf Dd2 inh	IDH1 R132H inh	T cruzi growth-2	T cruzi growth-3	NIH3T3 tox	NIH3T3 tox 2
C[C@H](CO)N1C[C@H](C)[C@@H](CN(C)Cc2ccc3c(c2)OCO3)Oc2cc(C#CCN(C)C)ccc2S1(=O)=O	-0.4	102.7*	-15.6	0.5	110.1*	57.7	?	104.6*
CC(=O)N1CCCCN2[C@H](CO)[C@@H](c3ccc(C#Cc4ccccc4F)cc3)[C@@H]2C1	-0.2	113.3*	-24.0	·	108.2*	39.9	36.3*	101.1*
Cc1noc(C)c1S(=O)(=O)N(C)C[C@H]1OCCCC[C@H](C)Oc2ccc(NS(=O)(=O)c3ccc(Cl)cc3)cc2C(=O)N([C@@H](C)CO)C[C@@H]1C	1.1	94.4	-50.5	·	·	·	·	·
C[C@@H]1CN([C@@H](C)CO)C(=O)c2cc(NS(=O)(=O)c3ccc(Cl)cc3)ccc2O[C@@H](C)CCCCO[C@@H]1CN(C)Cc1ccccc1	-1.1	100.3*	-31.8	·	89.3	71.0	-37.1	105.5*
O=C(CC1CC1)N1CC2(C1)[C@@H](c1ccccc1)[C@@H](CO)N2C(=O)c1cccnc1	1.4	·	35.5	·	·	·	·	·
C/C(=C/CO)CC[C@@H]1[C@@](C)(O)CCC2C(C)(C)CCC[C@]21C (stereo partly specified)	·	·	·	1.6	·	·	·	·
O=C(C[C@H]1CC[C@@H](NC(=O)NC2CCCC2)[C@H](CO)O1)NCc1ccc(F)cc1	-0.7	-14.4	-1.5	-0.1	·	·	·	·
COCc1cn(CC[C@@H]2CC[C@H](NC(=O)Nc3ccc4c(c3)OCO4)[C@@H](CO)O2)nn1	1.9	4.0	-21.7	0.1	·	·	·	·
O=C(c1ccc(F)cc1)N1CCCCN2[C@H](CO)[C@@H](c3ccc(/C=C/c4ccccc4)cc3)[C@@H]2C1	-1.2	71.8	0.9	·	·	·	·	·
C[C@@H]1CN([C@@H](C)CO)S(=O)(=O)c2ccc(-c3ccncc3)cc2O[C@H]1CN(C)C(=O)Nc1ccc(F)cc1	-2.7	101.5*	4.0	·	101.2*	85.7	-11.2	64.0*
C[C@@H]1CN([C@H](C)CO)C(=O)c2cc(C#C[C@@H](C)O)cnc2O[C@@H]1CN(C)C(=O)c1ccc(F)cc1	-2.3	·	44.9	·	·	·	·	·
CO[C@H]1CN(C)C(=O)c2ccc(NC(=O)C3CC3)cc2OC[C@@H](C)N(C(=O)c2ccccn2)C[C@H]1C	-1.8	102.1*	19.3	0.1	53.3	17.0	9.4	-0.4
C[C@@H]1CN([C@@H](C)CO)C(=O)Cc2cc(NS(=O)(=O)c3ccc(F)cc3)ccc2O[C@@H]1CN(C)Cc1ccccc1	0.6	94.5	-19.7	·	·	·	·	·
C[C@H](CO)N1C[C@H](C)[C@@H](CN(C)C(=O)C2CCCCC2)OCCCC[C@H](C)Oc2ccc(NC(=O)Nc3ccc4c(c3)OCO4)cc2C1=O	-0.1	111.0*	4.9	3.4	78.9	5.6	-19.0	3.0
COc1ccccc1C#Cc1ccc2c(c1)O[C@@H](CN(C)Cc1ccncc1)[C@H](C)CN([C@H](C)CO)S2(=O)=O	1.0	121.4*	?	0.2	96.3*	97.0*	82.6*	105.1*
CN1c2ccc(-c3ccc(C#N)cc3)cc2[C@@H]2[C@@H](CCN2C(=O)c2cccc(F)c2)[C@H]1CO	1.3	?	25.0	·	109.6*	103.1*	25.0	81.5*
COc1cccc(NC(=O)N[C@H]2CC[C@@H](CC(=O)NCc3ccccn3)O[C@@H]2CO)c1	-2.1	-13.3	0.6	0.0	·	·	·	·
Cc1noc(C)c1NC(=O)N(C)C[C@@H]1Oc2ccc(NC(=O)CCCCCC(=O)Nc3ccccc3N)cc2C(=O)N([C@H](C)CO)C[C@H]1C	-0.1	·	55.2	0.1	·	·	·	·
C[C@@H]1CN([C@H](C)CO)S(=O)(=O)c2ccc(C3=CCCCC3)cc2O[C@@H]1CN(C)S(=O)(=O)c1ccc(F)cc1	-0.2	119.3*	-55.5	·	101.1*	106.8*	16.0	61.2*
Cc1ccccc1-c1ccc([C@@H]2[C@@H](CO)N3CCCCN(S(=O)(=O)c4cn(C)cn4)C[C@H]23)cc1	-0.7	88.5	-37.0	·	·	·	·	·
C[C@@H]1CN([C@@H](C)CO)S(=O)(=O)c2ccc(-c3ccccc3F)cc2O[C@@H]1CN(C)Cc1ccncc1	4.0	100.3*	-5.0	7.6	?	83.4	29.0	46.8*
CCCC#Cc1ccc2c(c1)O[C@H](CN(C)CC1CC1)[C@H](C)CN([C@H](C)CO)S2(=O)=O	0.9	-12.1	-48.1	-1.0	·	·	·	·
C[C@@H]1CN([C@H](C)CO)C(=O)c2cc(NS(=O)(=O)c3cn(C)cn3)ccc2O[C@@H](C)CCCCO[C@H]1CN(C)S(=O)(=O)c1ccc(Cl)cc1	-1.1	61.7	-25.4	·	·	·	·	·
CC(=O)NC[C@H]1[C@@H](c2ccccc2)[C@H](CO)N1C(=O)Cc1cccnc1	1.0	66.2	-13.4	·	·	·	·	·
OC[C@H]1Nc2ccc(-c3cccc(F)c3)cc2[C@H]2[C@@H]1CCN2Cc1ccncc1	5.4	106.0*	-47.4	·	104.3*	73.8	21.1	92.4*
SMILES	KDM4C inh	T cruzi growth-1	Pf Dd2 inh	IDH1 R132H inh	T cruzi growth-2	T cruzi growth-3	NIH3T3 tox	NIH3T3 tox 2
CCCNC(=O)[C@@H]1[C@@H](CO)[C@@H]2Cn3c(ccc(C4=CCCC4)c3=O)[C@@H]2N1C(=O)C1CC1	-0.1	-7.9	0.7	·	·	·	·	·
CCCNC(=O)Nc1ccc2c(c1)C(=O)N(C)C[C@@H](OC)[C@@H](C)CN[C@H](C)CO2	-1.6	59.0	9.9	0.1	·	·	·	·
C[C@H](CO)N1C[C@H](C)[C@H](CN(C)C(=O)Nc2ccc3c(c2)OCO3)OCCCC[C@H](C)Oc2ccc(NS(=O)(=O)c3ccccc3)cc2C1=O	0.0	101.3*	-35.0	-1.6	107.0*	40.5	6.1	-4.9
C[C@@H]1CCCCO[C@@H](CN(C)S(=O)(=O)c2ccccc2)[C@H](C)CN([C@H](C)CO)C(=O)c2cc(NS(=O)(=O)c3ccc(Cl)cc3)ccc2O1	-3.5	109.5*	-59.9	·	101.4*	?	-8.9	11.4
CC(=O)N(C)C[C@H]1[C@H](c2ccccc2)[C@@H](CO)N1C(=O)C1CCC1	-0.9	100.7*	4.6	·	-41.6	20.8	-22.5	-8.1
CCCNC(=O)N1CCC2(CC1)CN(C(=O)CC1CC1)[C@@H](CO)c1[nH]c3cc(OC)ccc3c12	0.4	·	11.0	·	·	·	·	·
OC[C@@H]1[C@H](c2ccc(-c3ccc(F)cc3)cc2)[C@H]2CN(Cc3ccccn3)CCCCN12	0.2	99.3*	-21.1	·	107.3*	91.7	30.9	107.6*
